Experimental data from different studies.
Lines come from different studies, so protocols differ.

SMILES	test system	conditions	endpoint	result
CC(C)(O)c1ccccc1-c1ccc2[nH]c(/C=C/c3ccc(C(F)(F)F)cc3)nc2c1	male human, plasma	oral, 1 mg, single dose, fasted	Tmax	4.44 h
Oc1c(Br)cc(Cl)c2cccnc12	Sprague-Dawley rat, plasma	subcutaneous, 10 mg/kg	MRT	7.8 h
CC(=O)Nc1nnc(N2CCN([C@@H](C)c3ccc4c(c3)OCO4)CC2)s1	rabbit, plasma	1 µM	fraction unbound	0.059
CC(C)n1cc(C#N)c2cc(-n3cc(C(=O)O)cn3)ccc21	male human, plasma	oral, 600 mg, single dose, fasted, healthy volunteers	Tmax	2.5 h
CCOC(=O)[C@@]12C[C@@H]1[C@@H](n1ccc3c(NC)nc(C#Cc4ccc(Cl)s4)nc31)[C@H](O)[C@@H]2O	male Sprague-Dawley rat, plasma	oral, 10 mg/kg	MRT	2.75 h
C=CC(=O)N(C)CCOc1c(N)ncnc1-c1cc(F)cc(NC(=O)c2ccc(C3CC3)cc2F)c1C	human, blood	oral, 30 mg, single dose, healthy volunteers	Tmax	0.5 h
CCc1cc(C(=O)NC)c2nccc(N3CCc4c(cc(Cn5ccnc5)cc4-c4cn(C)nc4C(F)(F)F)C3=O)c2c1	male Sprague-Dawley rat, plasma	oral, 50 mg/kg, single dose	MRT(0-inf)	2.2 h
O=C(Nc1cc(F)c(F)c(F)c1)c1ccc(F)c(S(=O)(=O)NCc2cccc(B(O)O)c2)c1	male Sprague-Dawley rat, plasma	intravenous, 2 mg/kg	MRT(0-inf)	0.83 h
C[C@@H](Nc1cc(F)cc(F)c1)c1cc(C(=O)N(C)C)cc2c(=O)cc(N3CCOCC3)oc12	human, plasma	oral, 60 mg, patients	Tmax	4.08 h
Cn1cc(-c2ccc(S(=O)(=O)[C@@H]3C[C@@H](C(=O)NC4(C#N)CC4)N(C(=O)C4(C(F)(F)F)CC4)C3)c(C(F)(F)F)c2)cn1	human, plasma	oral, 30 mg, single dose, fasted, healthy volunteers	Tmax	4.51 h
CNC(=O)Nc1cc(Oc2cncc(C)c2)c([C@H]2C[C@@H](O)C2)cn1	rat, plasma	–	fraction unbound	0.32
